NTR1 agonist = agonists of human neurotensin receptor NTR1 | P30989 | NTR1-U2OS beta-arrestin-GFP spot imaging, agonist mode | activation, % at 20 µM | hit rate 0.17% among 330,000 | AID 493036;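 active means activation at or above 40% of the spot to cytoplasm intensity ratio, with at least 20 cells analyzed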;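 further: 0% = DMSO without peptide and 100% = 100 nM NTR1 peptide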
Arrestin-AP2 inh = human beta-arrestin and AP2 interaction inhibition; FITC-arrestin peptide / GST-AP2 beads, flow cytometry; AP2 beta2 appendage carries R879A mutation; hit rate 0.31% among 340,000; inhibition, % at 10 µM;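 active means inhibition above a set limit, near 3 SD of compounds lacking own fluorescence, cut at about 54% in these data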;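 further: plate controls were DMSO wells for no effect and 5 µM unlabelled arrestin peptide for full effect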
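Material – GST-tagged AP2 beta2-adaptin appendage (R879A) on 4 µm glutathione beads · Probe or stimulus – fluorescein-tagged arrestin peptide at 50 nM final · Timing – 12 min plus 1 h, RT · Detection – bead flow cytometry, FITC channel · Read-out basis – inhibition as reduced fluorescein signal on beads, percent · Medium – PBS plus Tween 20 (0.05%) and BSA (0.1%)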
PLCb3 inh = PLC-beta3 (human) inhibition, primary screen. hit rate 0.18% among 370,000. inhibition, % at 12.2 µM. AID 720704. Q01970. Purified PLC-beta3, fluorogenic substrate, fluorescence; in the data active means inhibition above about 11%;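 further: 0% = median of compound wells on plate and 100% = full blocker control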
PLC-gamma1 inh = blocks human PLC-gamma1 enzyme activity. hit rate 0.84% among 370,000. AID 720700. purified PLC-gamma1, fluorogenic substrate, fluorescence. P19174. inhibition, % at 12.2 µM
PLCgamma1 ctr = inhibits human PLC-gamma1 in PLC-beta3 counter-screen | AID 743258 | shares compounds with PLC-gamma1 inh | inhibition, % at 12.3 µM | purified PLC-gamma1, fluorogenic substrate, fluorescence | hit rate 3.1% among 3,300
PLCbeta3 conf = human PLC-beta3 inhibition, confirmation. shares compounds with PLC-gamma1 inh. purified PLC-beta3, fluorogenic substrate fluorescence. inhibition, % at 12.3 µM. hit rate 1% among 3,300. AID 743261; in the data active means inhibition above about 11%
Numbers without * were called inactive; nt = not tested or not shown. Rows were chosen to be rich in hits. Some 1.3% of all compounds tested hit in one or more screens of this group. Unless noted, no stated cut-off is given here; in the data, active means inhibition above about 9.5%; inactive means the rest.

SMILES | NTR1 agonist | Arrestin-AP2 inh | PLCb3 inh | PLC-gamma1 inh | PLCgamma1 ctr | PLCbeta3 conf
CC(C)OC(=O)CSc1nnc(CNc2cccc(Cl)c2)n1C | -0.6 | 4.6 | 3.3 | 10.5* | -7.2 | -3.0
O=C(OC1CCOC1=O)c1ccccc1C(=O)c1ccc(Cl)c([N+](=O)[O-])c1 (stereo not drawn) | 9.1 | -5.2 | nt | nt | nt | nt
Cc1onc(-c2ccccc2Cl)c1C(=O)NCC1CCCO1 (stereo not drawn) | 1.9 | 21.0 | 1.8 | 2.7 | nt | nt
COc1ccccc1CN1CCC(n2nccc2NC(=O)c2ccccc2Cl)CC1 | -0.4 | 15.8 | 0.6 | 11.3* | -1.9 | 0.1
Cc1cccc(C(C#N)c2nc3ccccc3nc2C(F)(F)F)c1 (stereo not drawn) | 2.3 | -5.8 | 4.8 | 9.8* | 1.4 | -2.4
Cc1cc(C(=O)Nc2ccc(F)cc2)n(-c2ccccc2)n1 | nt | nt | 1.6 | 1.5 | nt | nt
Cc1cnc(CNC(=O)c2ccc3sc([C@H]4C[C@H](O)[C@@H](CO)O4)nc3c2)cn1 | nt | nt | 8.9 | 10.1* | -3.4 | -34.9
Cc1nnc(N/N=C/c2cccc(OCc3ccc(Cl)c(Cl)c3)c2)n1N | 3.0 | 11.3 | 10.7* | 13.3* | -20.6 | -13.1
Cc1cc(Cl)c(OCCCN2CCCCC2)c(Br)c1 | -1.5 | 9.2 | 6.2 | 10.0* | -5.3 | 0.2
Cc1ccc(/C=C/C(=O)NCc2cccs2)cc1 | -0.5 | 28.9 | 12.8* | 8.0 | -7.0 | -1.0
Nc1ncnc2c1ncn2C1OC(COP(=O)(O)O)C(O)C1O (stereo not drawn) | -1.4 | 2.7 | 1.4 | 40.8* | 55.0* | 1.1
COCCNC(=O)Cn1nc(-c2ccccc2)c2ccccc2c1=O | -0.5 | -4.1 | -3.8 | 3.9 | nt | nt
O=C1OC(c2ccccc2)(c2ccccc2)c2ccccc21 | nt | 1.2 | -2.1 | -1.0 | nt | nt
COC(=O)c1ccc(NC(=O)CN(C)S(=O)(=O)c2ccc(OC)c(C)c2)cc1 | 0.2 | 2.9 | -1.0 | 9.6* | -9.6 | -3.8
CCOC(=O)N1CCN(C(=O)C[C@H]2C(=O)N(Cc3ccc(OC)cc3)C3=CCCC[C@@]32C(=O)OCC)CC1 | nt | nt | 2.1 | 11.2* | -7.3 | -2.1
O=C1C=C(NCCc2cc(Br)c(O)c(Br)c2)C(=O)c2ncccc21 | nt | 12.4 | 5.7 | 11.7* | 6.7 | 1.2
Cc1nc2cc(C(=O)N3CCN(C(=O)OCc4ccccc4)CC3)ccc2n1C1CCCC1 | nt | nt | 2.4 | 3.6 | nt | nt
CCOC(=O)C1=C(COC(=O)CCS(=O)(=O)c2ccc(C)cc2)NC(=O)NC1C (stereo not drawn) | 0.1 | 12.7 | -8.8 | -1.4 | nt | nt
Nc1c(C(=O)N/N=C/c2ccc([N+](=O)[O-])cc2)cnn1-c1ccccc1 | 2.1 | -0.3 | -0.9 | 10.5* | 4.8 | 6.3
Cc1ccccc1C(=O)NC(=S)NCC(=O)c1ccccc1 | 2.6 | -6.4 | 5.0 | 1.7 | nt | nt
Cc1cc(=O)[nH]c(SCC(=O)Nc2ccc(Cl)cc2)n1 | nt | nt | 0.0 | 0.3 | nt | nt
CC(C)(N[C@@H](Cc1ccccc1)C(=O)NCCCc1ccccc1)C(=O)NCc1ccccc1 | nt | nt | -2.7 | -2.8 | nt | nt
c1csc(C(c2nnnn2C2CCCCC2)N2CCN(c3nc4ccccc4s3)CC2)c1 (stereo not drawn) | nt | 13.6 | 5.6 | 10.9* | -1.4 | 1.5
COc1ccc(CCNC(=O)CCNS(=O)(=O)c2cccc3nsnc23)cc1OC | -1.5 | 33.1 | 2.4 | 10.8* | -4.0 | -4.5
COc1ccc(Cl)cc1NC(=O)COC(=O)C1CC1 | 4.9 | -3.2 | 0.0 | -2.6 | nt | nt
SMILES | NTR1 agonist | Arrestin-AP2 inh | PLCb3 inh | PLC-gamma1 inh | PLCgamma1 ctr | PLCbeta3 conf
COc1ccccc1OCC(=O)NC1CCCCCC1 | 0.2 | 4.2 | 0.1 | 0.6 | nt | nt
COn1c(-n2nc(C)cc2C)nc2ccccc2c1=O | -0.7 | -5.0 | 0.4 | -1.1 | nt | nt
CC(C)(C)C(=O)Cn1c[n+](N)cn1 | 0.4 | 32.5 | 3.1 | 10.2* | -4.7 | -0.9
CCOC(=O)C1CCN(C(=O)c2ccccc2NC(=O)c2ccc(Cl)cc2)CC1 | -0.2 | 33.5 | -1.2 | -0.4 | nt | nt
COC(=O)CC1CCc2cc(C)cc(C(=O)CC(C)C)c2O1 (stereo not drawn) | nt | nt | -56.2 | -40.6 | nt | nt
N#C/C(=C\c1ccc(C(=O)O)cc1)c1ccccn1 | -1.0 | -7.4 | 2.6 | 1.2 | nt | nt
CCCN(CC1CC1)S(=O)(=O)c1ccc(S(N)(=O)=O)cc1 | -1.6 | 8.8 | -3.5 | 11.9* | -4.3 | -6.1
CCOC(=O)[C@@]12CN(C(=O)OC(C)(C)C)CC=C1N(Cc1ccc(OC)cc1)C(=O)[C@H]2CC(=O)NCCC(C)C | nt | nt | 1.1 | -2.0 | nt | nt
CC1(Cc2ccc(F)cc2)C(=O)Nc2ccc(S(=O)(=O)NC3CCCCC3)cc21 (stereo not drawn) | nt | nt | 10.8* | 6.4 | -9.2 | -2.5
O=C1C(Cl)=C(N2CCCCCC2)C(=O)N1c1ccc(Cl)cc1 | 3.7 | 11.0 | -16.2 | -6.4 | nt | nt
OC1CCN(Cc2ccc3ccccc3c2)CC1 | 0.8 | 0.4 | -3.1 | -0.3 | nt | nt
CCOC(=O)[C@]12CCCC=C1N(CCc1ccc(Cl)cc1)C(=O)[C@@H]2CC(=O)NCCC(C)C | nt | nt | -1.6 | 2.6 | nt | nt
O=C(COCc1ccccc1)NC1CCCCN(Cc2cccc(Cl)c2)C1=O (stereo not drawn) | nt | nt | 1.2 | -0.7 | nt | nt
CC(c1nnc(SCn2nnc3ccccc3c2=O)n1-c1ccc(Cl)cc1)N(C)C (stereo not drawn) | -0.1 | 9.4 | 12.1* | 3.3 | -3.0 | 1.8
CCN(CC)CC(=O)NCc1cc(-c2ccc(OC)cc2)no1 | 0.0 | 17.3 | 0.8 | 1.7 | nt | nt
CC(C)CNC(=O)C1CCN(Cc2ccc(OCc3ccccc3)cc2)CC1 | -1.1 | -8.2 | 1.1 | 11.8* | -6.7 | 1.8
CNC(=O)c1ccccc1NC(=O)c1c(O)c2c([nH]c1=O)CCCC2 | -3.6 | -5.1 | -168.2 | -9.1 | nt | nt
CNC(=O)C(=O)Nc1ccc2c(c1)N(S(=O)(=O)c1cccs1)CCC2 | 0.3 | 0.9 | 2.2 | 1.6 | nt | nt
O=C(Cc1ccc(F)cc1)Nc1ccc(F)c([N+](=O)[O-])c1 | 0.0 | 0.9 | 3.6 | 9.8* | -1.6 | 2.2
O=C(N1CCCC1)n1ncc(-c2ccc(-c3ccccc3)cc2)n1 | nt | nt | -0.2 | -2.9 | nt | nt
CN(C(=O)CS(=O)(=O)c1cccc(Cl)c1)c1ccccc1 | 4.2 | 1.4 | 3.3 | 11.4* | -3.2 | -1.5
C[C@@H]1CCCN1c1ccc2c(c1)O[C@H]1CCN(C1)S2(=O)=O | nt | nt | -2.8 | -1.6 | nt | nt
CC(C)(C)c1cc(C(=O)NNC(=O)Nc2cccc(Cl)c2)n(Cc2ccccc2)n1 | 8.6 | -4.6 | 3.7 | 4.7 | nt | nt
CC(=O)NC(CCS(C)(=O)=O)C(=O)Nc1cc(C)on1 (stereo not drawn) | 4.9 | 0.3 | 5.3 | 10.5* | -36.9 | 0.7

Screening data from PubChem BioAssay.
